Assays:
[1] = Inhibition of Norovirus 3CL protease using Edans-DFHLQ/GP-Dabcyl as substrate preincubated for 30 mins followed by substrate addition measured for 1 hr by FRET assay
Method in brief: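 Protease preincubated at 37 °C for 30 min with serially diluted compound (up to 100 μM) or DMSO in assay buffer: 20 mM HEPES pH 8, 200 mM NaCl, 0.4 mM EDTA, 60% glycerol, 6 mM DTT. Substrate was then added. Fluorescence (ex 360/em 460 nm) was read for 1 h, with no-protease background subtracted. IC50 came from variable-slope dose-response fits.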

[2] = system: Norovirus; test: Antiviral activity against Norovirus replicon infected in human HG23 cells assessed as inhibition of viral RNA replication after 48 hrs by qRT-PCR method; assay type: functional, organism-based
Method in brief: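 HG23 cells carrying the NV replicon, confluent or semi-confluent, were given medium with compound (up to 100 μM) or DMSO (<0.1%) for 48 h. Total RNA was then extracted and viral genome quantified by real-time qRT-PCR. EC50 was derived from curve fitting.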

[3] = Cytotoxicity against human HG23 cells after 72 hrs by crystal violet staining-based assay; assay type: cell-based

IC50 [1] [µM] | EC50 ([2]; Norovirus, HG23, 48 h) [µM] | EC50 [2] [µM] | Compound | CC50 at 72 h [3] [µM]
10.6 | 17.3 |  | CC(C)C[C@@H](C(=O)N[C@@H](C[C@@H]1CCNC1=O)C(O)S(=O)(=O)O)N1CC(COCc2cccc(Cl)c2)OC1=O (mixture of isomers) | > 100
13.2 |  | 17.5 | CC(C)C[C@@H](C(=O)N[C@@H](C[C@@H]1CCNC1=O)C(O)S(=O)(=O)O)N1CC(Cc2cccc(Cl)c2)OC1=O (stereo in doubt; 12B) | > 100
7.3 | 11.5 |  | CC(C)C[C@@H](C(=O)N[C@H](C=O)C[C@@H]1CCNC1=O)N1CC(Cc2cccc(Cl)c2)OC1=O (stereo in doubt; 8A) | 
8.1 | 14.8 |  | CC(C)C[C@@H](C(=O)N[C@H](C=O)C[C@@H]1CCNC1=O)N1CC(COCc2cccc(Cl)c2)OC1=O (mixture of isomers) | > 100
8.5 | 7.6 |  | CC(C)C[C@@H](C(=O)N[C@@H](C[C@@H]1CCNC1=O)C(O)S(=O)(=O)O)N1CC(COc2cccc(Cl)c2)OC1=O (mixture of isomers) | > 100
3.8 | 8.2 |  | CC(C)C[C@@H](C(=O)N[C@H](C=O)C[C@@H]1CCNC1=O)N1CC(COc2cccc(Cl)c2)OC1=O (mixture of isomers) | > 100
13.5 | 6.7 |  | O=C[C@H](C[C@@H]1CCNC1=O)NC(=O)[C@H](CC1CCCCC1)N1CC(Cc2cccc(Cl)c2)OC1=O (mixture of isomers) | 55.2
8.2 | 12.3 |  | CC(C)C[C@@H](C(=O)N[C@@H](C[C@@H]1CCNC1=O)C(O)S(=O)(=O)O)N1CC(Cc2cccc(Cl)c2)OC1=O (stereo in doubt; 12A) | 
15.3 |  | 15.3 | CC(C)C[C@@H](C(=O)N[C@H](C=O)C[C@@H]1CCNC1=O)N1CC(Cc2cccc(Cl)c2)OC1=O (stereo in doubt; 8B) | > 100
15.1 | 8.1 |  | O=C1NCC[C@H]1C[C@H](NC(=O)[C@H](CC1CCCCC1)N1CC(Cc2cccc(Cl)c2)OC1=O)C(O)S(=O)(=O)O (mixture of isomers) | 46.1

— ChEMBL document CHEMBL4138240, “Structure-guided design, synthesis and evaluation of oxazolidinone-based inhibitors of norovirus 3CL protease” (Eur J Med Chem, 2018)
